From ChEMBL document CHEMBL5724801, “EUbOPEN Chemogenomics Library - Multiplex” (2024)
“And” between values parts separate entries of the source, which are not always exact repeats. Equal values may be shown once.

Test system: HEK-293T
Assay: Multiplex assay against HEK293T
Format: toxicity, cell-based
Conditions: human
In short: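 Phenotypes for tubulin, mitochondrial mass and membrane permeability are expressed as per cents of healthy-nucleus cells. Cells were stained live at seeding with Hoechst33342, BioTracker Green Microtubule Cytoskeleton Dye, MitoTracker Red and Annexin V Alexa Fluor 680, then imaged after compound addition on a CQ1 microscope at 37°C and 5% CO2. Machine-learning gating in CellPathfinder separated Hoechst high-intensity objects from normal cells, divided normal cells by nuclear state (healthy, pyknosed, fragmented) and divided pyknosed cells into mitotic or apoptotic.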

[1] = 12 h, 1 µM, compound concentration 1 uM
[2] = 12 h, 10 µM, compound concentration 10 uM
[3] = 24 h, 1 µM, compound concentration 1 uM
[4] = 24 h, 10 µM, compound concentration 10 uM
[5] = 48 h, 1 µM, compound concentration 1 uM
[6] = 48 h, 10 µM, compound concentration 10 uM

CC(=O)NCCc1c(Cc2ccccc2)[nH]c2ccccc12 [LUZINDOLE]
Population Apoptotic (%) [1]: 38% and 43%
Population Fragmented Nuclei (%) [1]: 7% and 5%
Population Healthy Nuclei (%) [1]: 79% and 80%
Population Hoechst High Intensity Objects (%) [1]: 11% and 8%
Population Membrane Permeable-Phenotype (%) [1]: 0%
Population Mitochondria Different-Phenotype (%) [1]: 54% and 68%
Population Mitotic Cells (%) [1]: 61% and 56%
Population Normal (%) [1]: 88% and 91%
Population Pyknosed Nuclei (%) [1]: 12% and 13%
Population Tubulin-Different-Phenotype (%) [1]: 39% and 27%
Total Cell Count [1]: 412 and 304
Population Apoptotic (%) [2]: 37% and 53%
Population Fragmented Nuclei (%) [2]: 8% and 5%
Population Healthy Nuclei (%) [2]: 77% and 80%
Population Hoechst High Intensity Objects (%) [2]: 10% and 9%
Population Membrane Permeable-Phenotype (%) [2]: 0%
Population Mitochondria Different-Phenotype (%) [2]: 61% and 72%
Population Mitotic Cells (%) [2]: 62% and 46%
Population Normal (%) [2]: 89% and 90%
Population Pyknosed Nuclei (%) [2]: 14%
Population Tubulin-Different-Phenotype (%) [2]: 45% and 35%
Total Cell Count [2]: 379 and 315
Population Apoptotic (%) [3]: 20% and 40%
Population Fragmented Nuclei (%) [3]: 12% and 7%
Population Healthy Nuclei (%) [3]: 75% and 82%
Population Hoechst High Intensity Objects (%) [3]: 7% and 8%
Population Membrane Permeable-Phenotype (%) [3]: 0%
Population Mitochondria Different-Phenotype (%) [3]: 33% and 45%
Population Mitotic Cells (%) [3]: 80% and 60%
Population Normal (%) [3]: 92% and 91%
Population Pyknosed Nuclei (%) [3]: 11% and 10%
Population Tubulin-Different-Phenotype (%) [3]: 26% and 18%
Total Cell Count [3]: 546 and 379
Population Apoptotic (%) [4]: 40% and 28%
Population Fragmented Nuclei (%) [4]: 9% and 11%
Population Healthy Nuclei (%) [4]: 81% and 77%
Population Hoechst High Intensity Objects (%) [4]: 10% and 11%
Population Membrane Permeable-Phenotype (%) [4]: 1% and 0%
Population Mitochondria Different-Phenotype (%) [4]: 40% and 58%
Population Mitotic Cells (%) [4]: 60% and 71%
Population Normal (%) [4]: 89% and 88%
Population Pyknosed Nuclei (%) [4]: 8% and 11%
Population Tubulin-Different-Phenotype (%) [4]: 32% and 24%
Total Cell Count [4]: 502 and 388
Population Apoptotic (%) [5]: 24% and 46%
Population Fragmented Nuclei (%) [5]: 16% and 12%
Population Healthy Nuclei (%) [5]: 78% and 82%
Population Hoechst High Intensity Objects (%) [5]: 3% and 6%
Population Membrane Permeable-Phenotype (%) [5]: 1% and 0%
Population Mitochondria Different-Phenotype (%) [5]: 16% and 23%
Population Mitotic Cells (%) [5]: 75% and 53%
Population Normal (%) [5]: 96% and 93%
Population Pyknosed Nuclei (%) [5]: 5%
Population Tubulin-Different-Phenotype (%) [5]: 12% and 13%
Total Cell Count [5]: 965 and 522
Population Apoptotic (%) [6]: 27% and 36%
Population Fragmented Nuclei (%) [6]: 13% and 11%
Population Healthy Nuclei (%) [6]: 79% and 82%
Population Hoechst High Intensity Objects (%) [6]: 9% and 6%
Population Membrane Permeable-Phenotype (%) [6]: 0%
Population Mitochondria Different-Phenotype (%) [6]: 27% and 32%
Population Mitotic Cells (%) [6]: 72% and 63%
Population Normal (%) [6]: 90% and 93%
Population Pyknosed Nuclei (%) [6]: 7% and 5%
Population Tubulin-Different-Phenotype (%) [6]: 17% and 19%
Total Cell Count [6]: 742 and 573

Cl.Clc1cc2cc(c1)-c1cnn3ccc(nc13)NCCOCCO2
Population Apoptotic (%) [1]: 7.52% and 9.38%
Population Fragmented Nuclei (%) [1]: 1.41% and 6.41%
Population Hoechst High Intensity Objects (%) [1]: 0%
Population Membrane Permeable-Phenotype (%) [1]: 0.46% and 0%
Population Mitochondria Different-Phenotype (%) [1]: 39.63% and 22.22%
Population Mitotic Cells (%) [1]: 92.48% and 90.62%
Population Normal (%) [1]: 100%
Population Pyknosed Nuclei (%) [1]: 37.46% and 82.05%
Total Cell Count [1]: 355 and 156
Population Apoptotic (%) [2]: 20.33% and 8.33%
Population Fragmented Nuclei (%) [2]: 2.02% and 1.83%
Population Healthy Nuclei (%) [2]: 56.57% and 25%
Population Hoechst High Intensity Objects (%) [2]: 0% and 0.61%
Population Membrane Permeable-Phenotype (%) [2]: 1.19% and 2.44%
Population Mitochondria Different-Phenotype (%) [2]: 35.71% and 26.83%
Population Mitotic Cells (%) [2]: 79.67% and 91.67%
Population Normal (%) [2]: 100% and 99.39%
Population Pyknosed Nuclei (%) [2]: 41.41% and 73.17%
Total Cell Count [2]: 297 and 165
Population Apoptotic (%) [3]: 18.58% and 9.43%
Population Fragmented Nuclei (%) [3]: 0.93% and 4.73%
Population Hoechst High Intensity Objects (%) [3]: 0%
Population Membrane Permeable-Phenotype (%) [3]: 1.19% and 0%
Population Mitochondria Different-Phenotype (%) [3]: 17.58% and 22.86%
Population Mitotic Cells (%) [3]: 81.42% and 90.57%
Population Normal (%) [3]: 100%
Population Tubulin-Different-Phenotype (%) [3]: 11.16% and 5.71%
Population Apoptotic (%) [4]: 25.26% and 16.38%
Population Fragmented Nuclei (%) [4]: 2.17% and 2.23%
Population Healthy Nuclei (%) [4]: 72.01% and 32.96%
Population Hoechst High Intensity Objects (%) [4]: 0%
Population Membrane Permeable-Phenotype (%) [4]: 0.75% and 0%
Population Mitochondria Different-Phenotype (%) [4]: 30.19% and 10.17%
Population Mitotic Cells (%) [4]: 74.74% and 83.62%
Population Normal (%) [4]: 100%
Population Pyknosed Nuclei (%) [4]: 25.82% and 64.8%
Population Tubulin-Different-Phenotype (%) [4]: 9.81% and 5.08%
Total Cell Count [4]: 368 and 179
Population Fragmented Nuclei (%) [5]: 3.48% and 1.96%
Population Healthy Nuclei (%) [5]: 87.01% and 64.71%
Population Hoechst High Intensity Objects (%) [5]: 0% and 0.97%
Population Membrane Permeable-Phenotype (%) [5]: 5.92% and 3.03%
Population Mitochondria Different-Phenotype (%) [5]: 15.1% and 25%
Population Mitotic Cells (%) [5]: 97.71% and 83.82%
Population Normal (%) [5]: 100% and 99.03%
Population Apoptotic (%) [6]: 16.05% and 15.07%
Population Fragmented Nuclei (%) [6]: 3.95% and 2.66%
Population Healthy Nuclei (%) [6]: 86.64% and 69.58%
Population Hoechst High Intensity Objects (%) [6]: 0.12% and 0.75%
Population Membrane Permeable-Phenotype (%) [6]: 3.08% and 0%
Population Mitochondria Different-Phenotype (%) [6]: 26.54% and 19.13%
Population Mitotic Cells (%) [6]: 83.95% and 84.93%
Population Normal (%) [6]: 99.88% and 99.25%
Population Pyknosed Nuclei (%) [6]: 9.41% and 27.76%

CCOc1ccccc1C(=O)NCC1(N2CCN(CC)CC2)CCCCC1
Population Apoptotic (%) [1]: 17.61% and 11.57%
Population Fragmented Nuclei (%) [1]: 1.59% and 5.52%
Population Hoechst High Intensity Objects (%) [1]: 0%
Population Membrane Permeable-Phenotype (%) [1]: 0.66% and 6.25%
Population Mitotic Cells (%) [1]: 82.39% and 88.43%
Population Normal (%) [1]: 100%
Population Pyknosed Nuclei (%) [1]: 50.48% and 83.45%
Population Tubulin-Different-Phenotype (%) [1]: 10.6% and 18.75%
Total Cell Count [1]: 315 and 145
Population Apoptotic (%) [2]: 15.84% and 21.31%
Population Fragmented Nuclei (%) [2]: 1.84% and 5.41%
Population Healthy Nuclei (%) [2]: 36.2% and 12.16%
Population Hoechst High Intensity Objects (%) [2]: 0% and 0.67%
Population Membrane Permeable-Phenotype (%) [2]: 0.85% and 0%
Population Mitochondria Different-Phenotype (%) [2]: 25.42% and 50%
Population Mitotic Cells (%) [2]: 84.16% and 78.69%
Population Normal (%) [2]: 100% and 99.33%
Population Pyknosed Nuclei (%) [2]: 61.96% and 82.43%
Population Tubulin-Different-Phenotype (%) [2]: 38.14% and 77.78%
Total Cell Count [2]: 326 and 149
Population Apoptotic (%) [3]: 13.73% and 14.84%
Population Fragmented Nuclei (%) [3]: 1% and 7.69%
Population Hoechst High Intensity Objects (%) [3]: 0.2% and 0.59%
Population Membrane Permeable-Phenotype (%) [3]: 2.05% and 0%
Population Mitochondria Different-Phenotype (%) [3]: 24.34% and 10.71%
Population Mitotic Cells (%) [3]: 86.27% and 85.16%
Population Normal (%) [3]: 99.8% and 99.41%
Population Pyknosed Nuclei (%) [3]: 30.66% and 75.74%
Population Tubulin-Different-Phenotype (%) [3]: 21.41% and 10.71%
Total Cell Count [3]: 500 and 170
Population Apoptotic (%) [4]: 40.41% and 45.37%
Population Fragmented Nuclei (%) [4]: 1.63% and 6.29%
Population Hoechst High Intensity Objects (%) [4]: 0%
Population Membrane Permeable-Phenotype (%) [4]: 1.45% and 0%
Population Mitochondria Different-Phenotype (%) [4]: 39.49% and 42.31%
Population Mitotic Cells (%) [4]: 59.59% and 54.63%
Population Normal (%) [4]: 100%
Population Pyknosed Nuclei (%) [4]: 34.03% and 75.52%
Population Tubulin-Different-Phenotype (%) [4]: 64.13% and 73.08%
Total Cell Count [4]: 429 and 143
Population Fragmented Nuclei (%) [5]: 1.56% and 2.66%
Population Healthy Nuclei (%) [5]: 84.02% and 40.96%
Population Hoechst High Intensity Objects (%) [5]: 0%
Population Membrane Permeable-Phenotype (%) [5]: 5.34% and 1.3%
Population Mitochondria Different-Phenotype (%) [5]: 24.83% and 45.45%
Population Mitotic Cells (%) [5]: 94.59% and 81.13%
Population Normal (%) [5]: 100%
Population Apoptotic (%) [6]: 21.8% and 42.22%
Population Fragmented Nuclei (%) [6]: 2.46% and 4.08%
Population Healthy Nuclei (%) [6]: 79.37% and 50%
Population Hoechst High Intensity Objects (%) [6]: 0.14% and 1.01%
Population Membrane Permeable-Phenotype (%) [6]: 3.96% and 3.06%
Population Mitochondria Different-Phenotype (%) [6]: 67.81% and 74.49%
Population Mitotic Cells (%) [6]: 78.2% and 57.78%
Population Normal (%) [6]: 99.86% and 98.99%
Population Pyknosed Nuclei (%) [6]: 18.17% and 45.92%
